The text below walks through data of ChEMBL document CHEMBL5696442, “Discovery of type II inhibitors of TGFβ-activated kinase 1 (TAK1) and mitogen-activated protein kinase kinase kinase kinase 2 (MAP4K2)” (J Med Chem, 2015).

For data set [1], the target named is Tyrosine-protein kinase Fer (Homo sapiens, UniProt P16591). Nature of the data set: Inhibition of FER ACT labeling site in human A-375 cells at 0.5 uM by KiNativ Profiling analysis relative to control. The class given is cell-based.
Data set [2] has as its target Mitogen-activated protein kinase 8 (Homo sapiens, UniProt P45983). The experiment in a line: Inhibition of JNK1 Lys2 labeling site in human A-375 cells at 0.5 uM by KiNativ Profiling analysis relative to control. It is filed as cell-based.
Data set [3] addresses Cyclin-dependent kinase 17 (Homo sapiens) (UniProt Q00537). The experiment in a line: Inhibition of PCTAIRE2 Lys1 labeling site harbouring SKLTENLVALKEIRLEHEEGAPCTAIR in human A-375 cells at 5 uM by KiNativ Profiling analysis relative to control. It is filed as cell-based.
Data set [4] addresses T1, Serine/threonine-protein kinase Nek9 (Homo sapiens) (UniProt Q8TD19).
T1 sequence (whole entry): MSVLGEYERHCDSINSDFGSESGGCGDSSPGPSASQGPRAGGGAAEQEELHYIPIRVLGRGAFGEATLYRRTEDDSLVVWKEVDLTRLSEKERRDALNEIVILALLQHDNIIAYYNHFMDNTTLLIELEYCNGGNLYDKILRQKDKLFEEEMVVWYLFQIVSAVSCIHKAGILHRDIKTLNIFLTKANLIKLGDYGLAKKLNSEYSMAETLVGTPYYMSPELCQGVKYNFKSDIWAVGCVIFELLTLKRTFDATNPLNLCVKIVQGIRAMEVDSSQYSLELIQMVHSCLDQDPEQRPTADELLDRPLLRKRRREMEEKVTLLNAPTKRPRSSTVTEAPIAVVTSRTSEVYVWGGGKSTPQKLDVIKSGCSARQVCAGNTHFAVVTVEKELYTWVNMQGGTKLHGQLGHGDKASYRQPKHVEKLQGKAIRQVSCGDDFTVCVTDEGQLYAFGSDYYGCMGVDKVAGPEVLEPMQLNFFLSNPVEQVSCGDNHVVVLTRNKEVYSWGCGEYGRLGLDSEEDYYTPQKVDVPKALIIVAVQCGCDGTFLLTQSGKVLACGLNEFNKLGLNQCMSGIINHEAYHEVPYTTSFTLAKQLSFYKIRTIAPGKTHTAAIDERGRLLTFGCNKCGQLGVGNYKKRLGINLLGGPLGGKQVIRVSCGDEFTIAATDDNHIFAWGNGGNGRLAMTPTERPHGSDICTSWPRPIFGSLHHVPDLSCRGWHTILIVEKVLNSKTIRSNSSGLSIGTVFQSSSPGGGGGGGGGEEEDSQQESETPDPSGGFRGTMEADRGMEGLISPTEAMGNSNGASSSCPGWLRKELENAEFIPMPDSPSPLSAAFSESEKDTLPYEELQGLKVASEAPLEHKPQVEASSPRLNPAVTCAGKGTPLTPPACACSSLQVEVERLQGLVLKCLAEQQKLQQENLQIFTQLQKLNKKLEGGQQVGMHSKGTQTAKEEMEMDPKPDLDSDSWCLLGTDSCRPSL
The experiment in a line: Inhibition of NEK9 Lys1 labeling site harbouring RTEDDSLVVWKEVDLTR in human A-375 cells at 5 uM by KiNativ Profiling analysis relative to control. It is filed as cell-based.

Data set [5] concerns the target Receptor tyrosine-protein kinase erbB-3 (Homo sapiens) (UniProt P21860). The experiment in a line: Inhibition of HER3/ErbB3 ACT labeling site in human A-375 cells at 0.05 uM by KiNativ Profiling analysis relative to control. It is filed as cell-based.
Data set [6] has as its target Serine/threonine-protein kinase WNK1 (Homo sapiens) (UniProt Q9H4A3). The experiment in a line: Inhibition of Wnk1 ACT labeling site in human A-375 cells at 0.05 uM by KiNativ Profiling analysis relative to control. It is filed as cell-based.
Data set [7] addresses T2, Aurora kinase C (Homo sapiens) (UniProt Q9UQB9).
T2 sequence (whole entry): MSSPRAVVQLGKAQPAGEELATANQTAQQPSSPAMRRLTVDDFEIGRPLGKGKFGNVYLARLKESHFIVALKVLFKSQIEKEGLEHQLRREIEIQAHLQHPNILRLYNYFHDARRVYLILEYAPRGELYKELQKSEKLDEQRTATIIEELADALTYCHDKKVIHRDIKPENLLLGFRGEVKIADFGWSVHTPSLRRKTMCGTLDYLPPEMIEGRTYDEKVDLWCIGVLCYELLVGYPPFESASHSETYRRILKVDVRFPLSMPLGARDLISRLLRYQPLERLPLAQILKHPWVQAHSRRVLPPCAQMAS
Nature of the data set: Inhibition of AurC ATP Loop labeling site in human A-375 cells at 0.5 uM by KiNativ Profiling analysis relative to control. The class given is cell-based. The essentials: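 Live A375 melanoma cells were treated with compound at 5 or 0.5 μM, then lysed. The lysates were labeled with a lysine-reactive ATP or ADP-biotin probe. Kinase protection from probe labeling was measured by KiNativ.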

The nature of data set [8]: Cmax in Swiss albino mouse at 10 mg/kg, po measured upto 24 hrs by LC/MS/MS analysis. It is filed as ADME, organism-based. Conditions: in vivo.
Data set [9] concerns the target T3, Ephrin type-B receptor 4 (Homo sapiens) (UniProt P54760).
T3 sequence (whole entry): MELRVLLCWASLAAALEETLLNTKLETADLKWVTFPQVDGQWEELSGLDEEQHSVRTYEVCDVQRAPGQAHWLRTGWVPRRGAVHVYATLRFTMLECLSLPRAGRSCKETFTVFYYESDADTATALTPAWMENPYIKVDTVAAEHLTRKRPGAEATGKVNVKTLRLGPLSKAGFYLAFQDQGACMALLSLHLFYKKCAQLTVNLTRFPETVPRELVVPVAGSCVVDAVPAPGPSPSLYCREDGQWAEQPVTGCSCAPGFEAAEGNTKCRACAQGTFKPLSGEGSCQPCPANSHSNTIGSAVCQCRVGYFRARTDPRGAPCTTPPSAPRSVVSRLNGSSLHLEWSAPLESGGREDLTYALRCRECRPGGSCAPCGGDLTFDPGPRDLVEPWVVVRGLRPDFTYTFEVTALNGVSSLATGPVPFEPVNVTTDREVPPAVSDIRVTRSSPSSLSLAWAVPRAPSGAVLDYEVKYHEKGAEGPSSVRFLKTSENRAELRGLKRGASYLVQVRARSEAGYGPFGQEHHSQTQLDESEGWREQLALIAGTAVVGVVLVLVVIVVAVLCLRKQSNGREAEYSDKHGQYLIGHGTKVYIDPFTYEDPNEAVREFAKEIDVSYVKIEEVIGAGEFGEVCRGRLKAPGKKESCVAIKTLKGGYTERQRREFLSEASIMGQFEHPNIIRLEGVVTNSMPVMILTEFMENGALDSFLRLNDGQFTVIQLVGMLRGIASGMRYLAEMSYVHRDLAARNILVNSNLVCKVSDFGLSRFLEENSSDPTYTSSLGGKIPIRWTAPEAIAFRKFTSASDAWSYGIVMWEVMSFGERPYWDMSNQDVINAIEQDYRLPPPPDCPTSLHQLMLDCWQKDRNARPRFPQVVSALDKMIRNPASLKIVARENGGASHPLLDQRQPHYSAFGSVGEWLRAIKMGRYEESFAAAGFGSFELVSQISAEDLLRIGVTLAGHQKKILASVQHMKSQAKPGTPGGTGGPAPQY
The experiment in a line: Inhibition of EphB4 ACT labeling site in human Huh-7 cells at 1 uM by KiNativ Profiling analysis relative to control. The class given is cell-based.

Tyrosine-protein kinase Fer, sequence (P16591 whole entry, looked up): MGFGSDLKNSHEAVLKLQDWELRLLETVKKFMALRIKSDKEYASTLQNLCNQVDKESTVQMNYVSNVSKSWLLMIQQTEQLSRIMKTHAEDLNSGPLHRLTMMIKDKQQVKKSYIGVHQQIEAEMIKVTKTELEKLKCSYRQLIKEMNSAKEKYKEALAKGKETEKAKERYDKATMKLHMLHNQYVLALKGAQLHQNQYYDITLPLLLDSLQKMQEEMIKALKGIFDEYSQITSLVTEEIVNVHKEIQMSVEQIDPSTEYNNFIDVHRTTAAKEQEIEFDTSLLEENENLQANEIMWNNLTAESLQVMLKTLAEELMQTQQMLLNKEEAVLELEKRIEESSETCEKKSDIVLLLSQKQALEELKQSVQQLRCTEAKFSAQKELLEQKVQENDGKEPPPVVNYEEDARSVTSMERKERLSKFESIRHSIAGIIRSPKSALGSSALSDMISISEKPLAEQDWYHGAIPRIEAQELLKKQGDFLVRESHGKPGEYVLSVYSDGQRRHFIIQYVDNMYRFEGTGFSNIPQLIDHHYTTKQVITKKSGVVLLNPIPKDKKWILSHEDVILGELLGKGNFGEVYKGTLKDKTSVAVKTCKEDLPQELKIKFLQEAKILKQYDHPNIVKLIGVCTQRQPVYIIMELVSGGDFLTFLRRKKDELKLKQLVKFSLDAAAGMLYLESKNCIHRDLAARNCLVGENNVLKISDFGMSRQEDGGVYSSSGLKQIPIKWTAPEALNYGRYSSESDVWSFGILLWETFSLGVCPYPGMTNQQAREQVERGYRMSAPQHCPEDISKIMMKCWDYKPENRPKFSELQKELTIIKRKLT
Mitogen-activated protein kinase 8, sequence (P45983 whole entry): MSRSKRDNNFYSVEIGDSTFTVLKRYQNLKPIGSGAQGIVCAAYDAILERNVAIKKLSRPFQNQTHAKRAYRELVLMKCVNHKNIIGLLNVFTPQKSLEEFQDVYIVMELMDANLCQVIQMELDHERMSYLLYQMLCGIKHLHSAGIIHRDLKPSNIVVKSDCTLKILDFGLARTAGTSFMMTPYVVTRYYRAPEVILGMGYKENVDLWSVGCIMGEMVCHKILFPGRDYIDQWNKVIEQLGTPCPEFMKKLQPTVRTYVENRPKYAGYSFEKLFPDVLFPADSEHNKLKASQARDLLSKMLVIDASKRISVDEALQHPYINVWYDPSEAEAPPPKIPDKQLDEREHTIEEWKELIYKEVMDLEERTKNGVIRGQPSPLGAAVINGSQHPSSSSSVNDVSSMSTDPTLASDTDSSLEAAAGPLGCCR
Receptor tyrosine-protein kinase erbB-3 (Homo sapiens), sequence (P21860 whole entry): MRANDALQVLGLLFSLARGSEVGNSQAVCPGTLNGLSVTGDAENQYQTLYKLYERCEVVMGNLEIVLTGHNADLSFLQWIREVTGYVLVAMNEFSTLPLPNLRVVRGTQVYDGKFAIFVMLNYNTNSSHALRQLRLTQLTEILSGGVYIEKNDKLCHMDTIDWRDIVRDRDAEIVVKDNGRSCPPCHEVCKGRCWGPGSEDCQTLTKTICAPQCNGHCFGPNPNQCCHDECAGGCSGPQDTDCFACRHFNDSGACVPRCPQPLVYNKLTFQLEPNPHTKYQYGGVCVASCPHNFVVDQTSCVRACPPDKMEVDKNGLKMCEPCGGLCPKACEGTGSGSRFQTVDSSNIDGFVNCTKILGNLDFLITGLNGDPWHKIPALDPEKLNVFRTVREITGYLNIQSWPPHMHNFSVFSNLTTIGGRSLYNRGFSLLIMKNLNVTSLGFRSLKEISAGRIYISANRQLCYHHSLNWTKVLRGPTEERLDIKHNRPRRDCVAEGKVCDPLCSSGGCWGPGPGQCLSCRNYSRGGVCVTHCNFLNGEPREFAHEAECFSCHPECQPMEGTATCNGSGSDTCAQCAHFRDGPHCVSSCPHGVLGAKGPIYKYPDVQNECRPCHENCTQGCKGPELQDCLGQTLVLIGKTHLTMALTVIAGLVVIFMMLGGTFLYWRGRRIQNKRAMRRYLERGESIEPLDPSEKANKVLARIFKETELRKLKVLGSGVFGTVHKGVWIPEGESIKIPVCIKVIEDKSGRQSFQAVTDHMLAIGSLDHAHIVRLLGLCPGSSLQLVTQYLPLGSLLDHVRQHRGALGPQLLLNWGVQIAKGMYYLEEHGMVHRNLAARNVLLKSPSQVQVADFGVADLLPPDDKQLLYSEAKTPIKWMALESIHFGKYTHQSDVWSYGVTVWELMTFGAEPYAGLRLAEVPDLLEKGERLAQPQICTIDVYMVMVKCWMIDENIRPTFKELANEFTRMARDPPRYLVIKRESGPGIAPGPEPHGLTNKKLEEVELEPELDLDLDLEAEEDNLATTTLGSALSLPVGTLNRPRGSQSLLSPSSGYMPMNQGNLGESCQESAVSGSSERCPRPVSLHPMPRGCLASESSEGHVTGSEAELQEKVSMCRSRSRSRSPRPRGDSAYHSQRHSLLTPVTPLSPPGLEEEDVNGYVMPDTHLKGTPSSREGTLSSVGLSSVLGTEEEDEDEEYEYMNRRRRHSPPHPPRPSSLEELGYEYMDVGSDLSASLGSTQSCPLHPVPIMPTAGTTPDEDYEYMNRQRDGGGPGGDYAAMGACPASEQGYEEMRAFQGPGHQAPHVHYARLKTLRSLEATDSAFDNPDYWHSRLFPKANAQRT
Serine/threonine-protein kinase WNK1 (Homo sapiens), sequence (Q9H4A3 whole entry, looked up): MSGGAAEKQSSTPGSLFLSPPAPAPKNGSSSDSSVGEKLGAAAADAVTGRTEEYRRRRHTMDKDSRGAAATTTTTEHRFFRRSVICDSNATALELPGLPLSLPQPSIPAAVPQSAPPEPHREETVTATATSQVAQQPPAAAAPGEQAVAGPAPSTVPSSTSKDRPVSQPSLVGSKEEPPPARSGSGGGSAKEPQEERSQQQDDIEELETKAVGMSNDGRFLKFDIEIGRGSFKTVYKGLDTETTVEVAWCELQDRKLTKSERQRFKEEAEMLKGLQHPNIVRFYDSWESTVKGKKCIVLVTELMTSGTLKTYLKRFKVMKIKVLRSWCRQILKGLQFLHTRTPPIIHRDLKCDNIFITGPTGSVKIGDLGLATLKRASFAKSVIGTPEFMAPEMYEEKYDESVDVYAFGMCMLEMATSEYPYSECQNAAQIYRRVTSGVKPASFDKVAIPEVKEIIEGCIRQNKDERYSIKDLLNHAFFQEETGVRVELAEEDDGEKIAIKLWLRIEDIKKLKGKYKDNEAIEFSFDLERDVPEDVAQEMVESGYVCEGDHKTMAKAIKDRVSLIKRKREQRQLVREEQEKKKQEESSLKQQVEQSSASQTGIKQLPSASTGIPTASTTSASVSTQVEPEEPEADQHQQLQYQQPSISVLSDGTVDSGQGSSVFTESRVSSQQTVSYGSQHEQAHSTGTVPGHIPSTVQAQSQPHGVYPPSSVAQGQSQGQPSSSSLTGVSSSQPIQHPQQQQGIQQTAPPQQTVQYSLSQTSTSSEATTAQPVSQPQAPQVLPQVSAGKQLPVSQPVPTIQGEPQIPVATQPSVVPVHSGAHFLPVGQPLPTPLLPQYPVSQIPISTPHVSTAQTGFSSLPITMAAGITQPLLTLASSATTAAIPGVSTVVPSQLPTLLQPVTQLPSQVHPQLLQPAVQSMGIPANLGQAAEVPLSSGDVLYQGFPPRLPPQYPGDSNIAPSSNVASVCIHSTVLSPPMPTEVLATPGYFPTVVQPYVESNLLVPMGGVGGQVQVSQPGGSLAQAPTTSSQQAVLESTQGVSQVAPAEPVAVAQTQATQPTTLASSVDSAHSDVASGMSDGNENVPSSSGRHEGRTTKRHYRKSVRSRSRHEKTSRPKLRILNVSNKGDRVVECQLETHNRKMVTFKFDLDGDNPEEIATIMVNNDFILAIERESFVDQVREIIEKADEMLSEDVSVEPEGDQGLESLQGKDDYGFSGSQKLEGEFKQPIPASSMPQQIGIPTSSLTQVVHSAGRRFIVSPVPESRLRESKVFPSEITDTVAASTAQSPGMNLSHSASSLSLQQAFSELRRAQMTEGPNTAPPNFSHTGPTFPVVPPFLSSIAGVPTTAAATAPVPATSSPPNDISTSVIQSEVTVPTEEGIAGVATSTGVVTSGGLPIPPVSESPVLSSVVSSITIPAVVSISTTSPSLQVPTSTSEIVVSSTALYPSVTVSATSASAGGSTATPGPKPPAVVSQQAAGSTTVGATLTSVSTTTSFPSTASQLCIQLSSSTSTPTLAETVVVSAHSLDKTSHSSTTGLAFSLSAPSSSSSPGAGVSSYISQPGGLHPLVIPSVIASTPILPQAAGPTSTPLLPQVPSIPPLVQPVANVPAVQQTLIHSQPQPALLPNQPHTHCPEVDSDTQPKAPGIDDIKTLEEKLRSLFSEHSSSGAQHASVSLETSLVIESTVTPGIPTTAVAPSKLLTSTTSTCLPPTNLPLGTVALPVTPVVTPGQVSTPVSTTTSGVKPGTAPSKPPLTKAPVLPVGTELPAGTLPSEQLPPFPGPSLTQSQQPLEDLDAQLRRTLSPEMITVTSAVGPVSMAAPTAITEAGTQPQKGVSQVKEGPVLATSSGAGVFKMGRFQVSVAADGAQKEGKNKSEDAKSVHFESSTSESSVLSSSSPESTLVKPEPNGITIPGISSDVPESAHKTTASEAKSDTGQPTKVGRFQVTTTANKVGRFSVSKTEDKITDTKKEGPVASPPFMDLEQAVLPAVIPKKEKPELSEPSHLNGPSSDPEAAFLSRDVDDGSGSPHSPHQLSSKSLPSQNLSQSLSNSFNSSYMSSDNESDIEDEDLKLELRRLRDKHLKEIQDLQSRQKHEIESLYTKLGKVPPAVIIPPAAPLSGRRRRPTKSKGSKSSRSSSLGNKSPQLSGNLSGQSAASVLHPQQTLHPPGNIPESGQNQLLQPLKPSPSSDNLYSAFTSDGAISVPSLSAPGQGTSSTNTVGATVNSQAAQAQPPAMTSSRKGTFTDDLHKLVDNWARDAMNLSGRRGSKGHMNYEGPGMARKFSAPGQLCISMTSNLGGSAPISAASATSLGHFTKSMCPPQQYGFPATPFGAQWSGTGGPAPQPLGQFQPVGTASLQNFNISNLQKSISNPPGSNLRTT

For orientation: inhibition means the drop in the measured response relative to a control, in per cent. By Cmax is commonly meant the peak of the concentration-time curve. On to `CCN1CCN(Cc2ccc(NC(=O)c3ccc(C)c(/C=C/c4cnc5[nH]ccc5c4OC)c3)cc2C(F)(F)F)CC1`, for which the inhibition in data set [1] is -10%; in data set [2], 40.6%; in data set [3] it was 21.3%; in [4] it was 21%; in data set [5] it was 11.2%; in data set [6] it was 10.1%. In addition, the inhibition in data set [7] stood at 30.2%. The molecule further had a Cmax in data set [8] of 163 ng/mL.

For `CCN1CCN(Cc2ccc(NC(=O)c3ccc(C)c(Oc4ccnc5[nH]ccc45)c3)cc2C(F)(F)F)CC1`, the inhibition in data set [1] was 88%; in [2] it was 73.7%; in [3] it was 56.6%; in data set [4] it was -3.9%; in [9], 12.1%; in data set [5] it was 4.1%. The values for the inhibition in data set [6] and in [7] were 10.3% and 31.2%, respectively. Moreover, in data set [8], the highest level (Cmax) was 316 ng/mL.

In the case of `CNc1cc(Oc2cc(C(=O)Nc3cc(N4CCN(C)CC4)cc(C(F)(F)F)c3)ccc2C)ncn1`, the inhibition in data set [9] turned out to be 75.4%.
